From ChEMBL document CHEMBL4513216, “Probing the Open Global Health Chemical Diversity Library for Multistage-Active Starting Points for Next-Generation Antimalarials” (ACS Infect Dis, 2020)

Assay: Toxicity liver stage against HepG2, at 10uM
Type: cell-based
Parameters: test concentration 10 uM, cell line HepG2-A16-CD81EGFP
Details: human, HepG2-A16-CD81EGFP cells; read-out: INHIBITION
Summary of the method: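 Uninfected HepG2-A16-CD81EGFP cells, 3 × 10^3 per well, 1536-well, plated on prespotted compound at 10 μM final, parasite-free screening media added to match infected plates; puromycin 10 μM positive, DMSO 0.5% negative; run in parallel with 48 h PbLuc assay at 37 °C, 5% CO2; viability by CellTiter-Glo luminescence, normalized to controls.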

| SMILES | cytotoxicity at 10 µM |
| --- | --- |
| CC(NC(=O)CCCOc1ccccc1Cl)c1ccncc1 (stereo unspecified) | -13% |
| Cc1c(C(C)N)cnn1-c1ccccn1 (stereo unspecified) | -3.86% |
| Cc1cccc(OCCCN2CCC(N(C)Cc3noc(C)n3)C2)c1 (stereo unspecified) | -2.61% |
| Cc1cc(CN2CCc3nc(C)n(C)c(=O)c3CC2)[nH]n1 | -7.92% |
| CN(C)CCCNC(=O)c1nnsc1-c1ccccc1 | 5.75% |
| OCC1(O)CCCN(Cc2noc(-c3ccccc3)n2)C1 (stereo unspecified) | -4.76% |
| Cc1cc(NC(=O)N2CCN(C)CC2C)n(Cc2ccccc2)n1 (stereo unspecified) | 11.4% |
| O=C(NCCn1cccn1)c1ccn(-c2cccc(F)c2)n1 | -4.58% |
| CCCc1nnc(N2CCN(c3ccccc3F)CC2)o1 | 5.85% |
| O=S(=O)(NCC(O)c1ccoc1)c1ccc(Cl)s1 (stereo unspecified) | -9.34% |
| Cc1ncc(CNCCO)c2cc(C(=O)c3ccc(Br)cc3)oc12 | 15.2% |
| CC(=O)N1CCCC2(CCN(C(=O)c3nccnc3N)CC2)C1 | 3.47% |
| CN(C)C(=O)CO[C@H]1CN(Cc2ccoc2)[C@@H]2COC[C@H]12 | 6.17% |
| Cn1cccc1CN(C(=O)CC(CC(=O)O)c1cccs1)C1CC1 (stereo unspecified) | 2.27% |
| COc1cccc(N2CCN(C(=O)C(O)c3ccccc3Cl)CC2=O)c1 (stereo unspecified) | 3.25% |
| O=C(CSC1CCc2ccccc2NC1=O)NCCc1ccc(O)cc1 (stereo unspecified) | -4.25% |
| O=C(CCc1ccsc1)NCC1CCN(C2CC2)C1 (stereo unspecified) | 2.63% |
| Cc1n[nH]c2c1C(c1ccc3c(c1)OCCO3)SCC(=O)N2 (stereo unspecified) | -0.37% |
| CC(CCn1cccn1)NCc1n[nH]c2c1CCCCC2 (stereo unspecified) | -3.98% |
| Cc1nc(CN2C[C@@H]3CCCO[C@@H]3[C@H](N(C)C(C)C)C2)cs1 | 6.86% |
| Cc1ccc(F)c(S(=O)(=O)NCc2cccc(N3CCOC3=O)c2)c1 | 9.62% |

| SMILES | cytotoxicity at 10 µM |
| --- | --- |
| Cc1cnc(CN2CCN(C(C)c3nc(C)no3)CC2)cn1 (stereo unspecified) | 1.81% |
| O=C(c1cccs1)N1CC[C@@H]2CN(C3CCOCC3)CCO[C@@H]2C1 | -110% |
| CCn1ncc2c1CN(CCc1cccc(Cl)c1)CC2COC (stereo unspecified) | -98.4% |
| CCOCCOC(C)C(=O)NCc1ccc(N2CCCCC2)cc1 (stereo unspecified) | 11.6% |
| COc1cccc(CN2CCN(c3ccc4nncn4n3)C(C)C2)c1 (stereo unspecified) | 38.3% |
| O=C(Cn1ncc2ccccc21)Nc1ccnn1CC1CCOC1 (stereo unspecified) | 3.03% |
| CN(Cc1nc(N)c2ccccc2n1)C1CCCN(c2cccnn2)C1 (stereo unspecified) | -12.2% |
| CC(C)Oc1cc(N2CC[C@H](CO)[C@@H](O)C2)nc(N)n1 | 2.41% |
| CCN1CCN(C[C@@H]2CN(c3ncccc3C(F)(F)F)C[C@@H]2CO)CC1 | -4.47% |
| CCN(CC)CC[C@H]1CN(C(=O)NC2CCCCC2)CC[C@H]1CC(=O)O | 7.77% |
| c1cnnc(N2CCCC(NCc3ccc(-n4ccnc4)cc3)C2)c1 (stereo unspecified) | 0.866% |
| Cc1ccc(CN2CC[C@@H]3CN(S(C)(=O)=O)CCO[C@@H]3C2)o1 | 8.76% |
| Cn1cc(CN2C[C@@H]3COC[C@H](C(=O)Nc4cccnc4)[C@@H]3C2)cn1 | 9.34% |
| Fc1ccc(-c2nnc(CN3CCCC(Cn4cncn4)C3)o2)cc1 (stereo unspecified) | -4.87% |
| Cc1cc(NCCCOC(C)C)c2nncn2n1 | 6.17% |
| O=C(Cc1ccc(O)c(Cl)c1)N1CCN(CC2CC2)[C@@H]2CS(=O)(=O)C[C@@H]21 | 5.84% |
| Cc1ccc(-c2cc(C3CCNCC3)nc(C)n2)cc1 | 9.63% |
| CC(C)Oc1ccccc1C(=O)NCCc1nncn1C | -7.71% |
| CCn1cnnc1C1CCN(C(=O)c2cc(C)c(C)s2)CC1 | -26.9% |
| COCC(C)(C#N)NC(=O)COc1ccccc1Br (stereo unspecified) | 5.67% |
| CC(C)N1CCCc2sc(C(=O)NC3CC3)nc21 | -143% |

| SMILES | cytotoxicity at 10 µM |
| --- | --- |
| Cn1nnc2c1CCN(S(C)(=O)=O)C2COCC1CC1 (stereo unspecified) | -4.6% |
| CN(C)CCNC(=O)c1noc2c1CN(C(=O)N(C)C)CC2 | 10.6% |
| O=C1Nc2ccccc2NC12CCN(Cc1nnc(C3CC3)o1)CC2 | -7.03% |
| Cc1ccc(NC(=O)N2C[C@@H]3CC[C@H]2CN(Cc2cscn2)C3)cc1 | -7.47% |
| Cc1cc2c(=O)n3c(nc2s1)CCN(C(=O)c1nn(C)cc1Cl)CC3 | 16.6% |
| CN1CCN(C(=O)[C@H]2C[C@H]3[C@H](CCN3Cc3nccs3)O2)CC1 | 1.73% |
| CCOC(=O)CNC(=O)c1cccnc1Oc1ccc(Cl)cc1 | 1.63% |
| CC(C)(C)c1ncc(C(=O)N2CCN(C(=O)c3ccc[nH]3)CC2)c(O)n1 | -6.74% |
| CC(C#N)CSc1ccccc1NCC(=O)Nc1ccccc1 (stereo unspecified) | 6.24% |
| Cc1noc(C)c1C(=O)NCCN1CCN(c2ccccc2)CC1 | -10.8% |
| COCCNC(=O)NCc1cc(-c2ccncc2)n(C2CCCC2)n1 | -8.71% |
| O=C1COc2ccc(S(=O)(=O)NC3CC3)c3c2N1CCC3 | -16.7% |
| O=C(O)[C@@H]1CN(CC2CCC2)C[C@H]1c1ccc(F)cc1 | -3.62% |
| N[C@@H](Cc1c[nH]cn1)C(=O)N1CCC(Oc2ccc(F)cc2)CC1 | 0.828% |
| COc1c(C2CCCN2CC(=O)N(C)c2nccs2)c(C)nn1C (stereo unspecified) | 3.37% |
| Cc1oncc1C(=O)N1CC[C@@H]2[C@@H]1CC(=O)N2Cc1cccnc1 | 5.44% |
| COc1ccccc1-c1nnc([C@H]2CCN(C(=O)C3CC3)C2)o1 | 0.734% |
| O=C(NCC1CCCN(Cc2cccc3nonc23)C1)c1ccc[nH]1 (stereo unspecified) | -42.2% |
| CC(C)CC(C(=O)N1CCCSCC1)N1CCCCC1=O (stereo unspecified) | -11% |
| Cc1cccc(OC2CCN(C(=O)c3ccc4c(c3)OCO4)CC2)n1 | -5.51% |
| CO[C@@H]1CCN(Cc2ccoc2)[C@H]1Cc1ccccc1 | 7.46% |

| SMILES | cytotoxicity at 10 µM |
| --- | --- |
| O=C(NCCn1ccnc1)N1CCCC1c1ccncc1 (stereo unspecified) | -10.9% |
| Fc1ccc(CN2CCC(c3nccnc3-n3ccnc3)CC2)cc1 | -0.259% |
| CC(=O)NCC1CCN(C(=O)c2csc(-c3ccc(C)cc3C)n2)CC1 | -10.8% |
| COc1ccc(Oc2nccnc2C2CCN(C(C)=O)CC2)cc1 | -12.4% |
| Cc1cccc(COc2ccc(C(C)NS(N)(=O)=O)cc2)c1 (stereo unspecified) | -6.96% |
| Cc1ccc(CNc2n[nH]c(C)n2)cc1 | -2.25% |
| Cc1noc(C)c1-c1nc(NCCN(C)C)ncc1-c1cnccn1 | -9.03% |
| O=C1CC(NCc2ccncc2)CN1CCc1cccc(Cl)c1 (stereo unspecified) | -127% |
| COCCN1C(=O)CC[C@@H]2[C@H]1CCN2Cc1ccc(C)s1 | -70.4% |
| CCn1cc(CNC(=O)C(C)C)cn1 | 7.74% |
| CCOc1ccc(Cl)cc1CNCCCn1ccnc1 | 1.36% |
| CC(=O)N1CCOCC2(CCN(Cc3ccc(C)s3)CC2)C1 | -5.39% |
| NC(=O)C1(CCCc2cccnc2)CCCN(c2ncccn2)C1 (stereo unspecified) | 3.61% |
| c1ccc(NC[C@@H]2CCC[C@@H]3CN(Cc4cc[nH]n4)C[C@@H]32)nc1 | -111% |
| Cc1nc(N(C)C)nc(NCCc2cnccn2)c1C | -1.22% |
| CCOc1ccccc1N(C)Cc1nccn1C | -3.83% |
| CC(C)C1CN(C(=O)c2csc(CN(C)C)n2)CCC(=O)N1CC1CC1 (stereo unspecified) | -1.74% |
| Cc1ccc(CS(=O)(=O)Cc2nc(N)nc(N(C)C)n2)cc1 | 3.13% |
